Calls of active or inactive are those of the source. The rule behind the calls is not given here.
Columns and labels:
[1] = Oral bioavailability in Sprague-Dawley rat at 2 mg/kg; format: ADME, organism-based; details: in vivo
Summary of the method: (§1)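 Male Sprague-Dawley rats; 2 mg/kg IV and 2 mg/kg PO in 20% hp-β-CD; clearance, Vss, terminal t1/2, Cmax, AUClast and oral bioavailability derived.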

Cytochrome P450 1A2 = target: T1, Cytochrome P450 1A2 (Homo sapiens, UniProt P05177); test: Inhibition of CYP1A2 in human liver microsomes; format: ADME
T1 sequence (P05177 whole entry): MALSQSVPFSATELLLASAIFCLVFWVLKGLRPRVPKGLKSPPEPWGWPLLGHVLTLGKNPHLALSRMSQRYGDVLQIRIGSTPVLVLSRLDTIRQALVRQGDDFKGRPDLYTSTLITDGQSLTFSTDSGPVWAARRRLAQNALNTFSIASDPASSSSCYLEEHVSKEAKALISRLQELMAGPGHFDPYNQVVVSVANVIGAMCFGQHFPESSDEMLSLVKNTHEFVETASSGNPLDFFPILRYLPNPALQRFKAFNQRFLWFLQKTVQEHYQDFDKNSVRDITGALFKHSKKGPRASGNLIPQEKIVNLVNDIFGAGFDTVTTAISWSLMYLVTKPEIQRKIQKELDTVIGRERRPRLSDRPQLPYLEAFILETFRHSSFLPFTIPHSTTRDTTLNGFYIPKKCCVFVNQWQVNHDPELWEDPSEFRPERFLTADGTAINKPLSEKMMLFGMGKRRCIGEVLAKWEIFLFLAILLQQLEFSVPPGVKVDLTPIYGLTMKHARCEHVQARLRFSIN

[2] = target: T2, Glucose-dependent insulinotropic receptor (Homo sapiens, UniProt Q8TDV5); test: Agonist activity at human GPR119 by serum shift assay
T2 sequence (Q8TDV5 whole entry): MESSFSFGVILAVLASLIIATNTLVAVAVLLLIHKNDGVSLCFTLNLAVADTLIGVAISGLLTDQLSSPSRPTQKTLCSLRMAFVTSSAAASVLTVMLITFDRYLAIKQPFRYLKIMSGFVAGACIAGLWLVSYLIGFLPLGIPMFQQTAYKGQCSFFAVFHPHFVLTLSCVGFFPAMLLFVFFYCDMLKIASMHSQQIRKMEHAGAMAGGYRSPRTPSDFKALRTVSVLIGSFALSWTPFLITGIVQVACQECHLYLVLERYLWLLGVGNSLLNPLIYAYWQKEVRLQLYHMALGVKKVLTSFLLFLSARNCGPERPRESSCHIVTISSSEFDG
Summary of the method: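 HTRF cAMP read-out with cells plated overnight; growth medium swapped for fetal bovine serum-containing medium. Compounds serially diluted in DMSO, then in PBS with IBMX and 0.1% BSA to 2× concentration (1% DMSO) before addition. Potency compared with and without serum.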

[3] = target: T3, Uncharacterized protein (Canis lupus familiaris) (UniProt A0A8C0THM6); test: Agonist activity at canine GPR119 by HTRF cAMP assay relative to AR231453
T3 sequence (whole entry): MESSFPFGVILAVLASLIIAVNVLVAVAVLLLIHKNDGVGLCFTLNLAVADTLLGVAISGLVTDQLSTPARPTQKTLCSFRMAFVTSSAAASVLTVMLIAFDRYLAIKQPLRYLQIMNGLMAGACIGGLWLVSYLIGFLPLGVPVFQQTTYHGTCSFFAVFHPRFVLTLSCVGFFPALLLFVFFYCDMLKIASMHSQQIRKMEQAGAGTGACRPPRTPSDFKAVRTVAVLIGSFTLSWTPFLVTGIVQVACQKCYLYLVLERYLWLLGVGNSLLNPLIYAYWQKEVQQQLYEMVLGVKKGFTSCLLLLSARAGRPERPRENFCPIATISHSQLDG

Rattus norvegicus [4] = test: Antidiabetic activity in Zucker diabetic fatty rat assessed as fed glucose lowering effect at 1 to 10 mg/kg, qd administered over 4 weeks measured after 2 weeks of treatment; format: functional, organism-based
Summary of the method: (§2)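 Chronic study in ZDF rats: once-daily dosing at 1, 3 or 10 mg/kg for 4 weeks, vehicle 0.5% methylcellulose; fed glucose and body weight tracked at dosing times, HbA1c measured on day 28 relative to vehicle.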

Mus musculus [5] = test: In vivo activation of GPR119 in normoglycemic 129SVE mouse assessed as increase in GIP level in plasma at 3 to 30 mg/kg, po measured after 45 mins relative to vehicle-treated control; format: functional, organism-based
Summary of the method: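 Normoglycemic male 129SVE mice dosed orally (3 and 30 mg/kg); plasma GIP measured 45 min after dosing versus vehicle-treated controls; AR231453 at 30 mg/kg as reference agonist.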

[6] = Volume of distribution at steady state in Sprague-Dawley rat at 2 mg/kg, iv and po; format: ADME, organism-based; details: in vivo, read-out: Vdss
Summary of the method: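 Male Sprague-Dawley rats received 2 mg/kg intravenously or 2 mg/kg orally in 20% hydroxypropyl-β-cyclodextrin. Steady-state volume of distribution was taken from the plasma pharmacokinetic profile and reported in L/kg.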

[7] = Cmax in Sprague-Dawley rat at 2 mg/kg, iv and po; format: ADME, organism-based; details: in vivo; summary of the method: as §1
Mus musculus [8] = test: Antidiabetic activity in normoglycemic 129SVE mouse assessed as suppression of plasma glucose AUC at 1 to 10 mg/kg, po administered 30 mins prior to glucose challenge measured over 120 mins by OGTT relative to vehicle-treated control; format: functional
Rattus norvegicus [9] = test: Antidiabetic activity in Zucker diabetic fatty rat assessed as suppression of plasma glucose AUC administered 60 mins prior to glucose challenge by OGTT; format: functional, organism-based
[10] = Agonist activity at monkey GPR119 by HTRF cAMP assay; set-up: species or system Macaca mulatta
[11] = Half life in human liver microsomes; format: ADME
[12] = Terminal half life in Sprague-Dawley rat at 2 mg/kg, iv and po; format: ADME, organism-based; details: in vivo, read-out: beta t1/2 (converted); summary of the method: as §1
Macaca mulatta = species on record: Macaca mulatta; test: Agonist activity at monkey GPR119 by HTRF cAMP assay relative to AR231453
[13] = Plasma protein binding in human; format: ADME, cell-free; details: read-out: PPB (converted)
[14] = AUClast in Sprague-Dawley rat at 2 mg/kg, iv and po; format: ADME, organism-based; details: in vivo; summary of the method: as §1
[15] = Drug uptake in Sprague-Dawley rat brain at 2 mg/kg, po measured at 2 hrs; format: ADME, organism-based; details: read-out: Drug uptake
Summary of the method: (§3)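 Abbreviated CNS study in male SD rats given 2 mg/kg orally in 20% hp-β-CD; brain (ng/g) and plasma (ng/mL) levels sampled at 2 h post-dose, brain/plasma ratio calculated.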

[16] = target: Voltage-gated inwardly rectifying potassium channel KCNH2 (Homo sapiens, UniProt Q12809); test: Inhibition of human ERG by patch clamp assay
Rattus norvegicus [17] = test: Antidiabetic activity in Zucker diabetic fatty rat assessed as decrease in HbA1C level at 3 mg/kg, qd administered over 4 weeks measured on day 28 post last dose relative to vehicle-treated control; format: functional; set-up: scale not given: the % may be the effect or the level left; summary of the method: as §2
[18] = Clearance in Sprague-Dawley rat at 2 mg/kg, iv and po; format: ADME, organism-based; details: in vivo; summary of the method: as §1
[19] = Plasma concentration in Sprague-Dawley rat at 2 mg/kg, po measured at 2 hrs; format: ADME, organism-based; summary of the method: as §3

Chain of Voltage-gated inwardly rectifying potassium channel KCNH2 (Q12809 whole entry): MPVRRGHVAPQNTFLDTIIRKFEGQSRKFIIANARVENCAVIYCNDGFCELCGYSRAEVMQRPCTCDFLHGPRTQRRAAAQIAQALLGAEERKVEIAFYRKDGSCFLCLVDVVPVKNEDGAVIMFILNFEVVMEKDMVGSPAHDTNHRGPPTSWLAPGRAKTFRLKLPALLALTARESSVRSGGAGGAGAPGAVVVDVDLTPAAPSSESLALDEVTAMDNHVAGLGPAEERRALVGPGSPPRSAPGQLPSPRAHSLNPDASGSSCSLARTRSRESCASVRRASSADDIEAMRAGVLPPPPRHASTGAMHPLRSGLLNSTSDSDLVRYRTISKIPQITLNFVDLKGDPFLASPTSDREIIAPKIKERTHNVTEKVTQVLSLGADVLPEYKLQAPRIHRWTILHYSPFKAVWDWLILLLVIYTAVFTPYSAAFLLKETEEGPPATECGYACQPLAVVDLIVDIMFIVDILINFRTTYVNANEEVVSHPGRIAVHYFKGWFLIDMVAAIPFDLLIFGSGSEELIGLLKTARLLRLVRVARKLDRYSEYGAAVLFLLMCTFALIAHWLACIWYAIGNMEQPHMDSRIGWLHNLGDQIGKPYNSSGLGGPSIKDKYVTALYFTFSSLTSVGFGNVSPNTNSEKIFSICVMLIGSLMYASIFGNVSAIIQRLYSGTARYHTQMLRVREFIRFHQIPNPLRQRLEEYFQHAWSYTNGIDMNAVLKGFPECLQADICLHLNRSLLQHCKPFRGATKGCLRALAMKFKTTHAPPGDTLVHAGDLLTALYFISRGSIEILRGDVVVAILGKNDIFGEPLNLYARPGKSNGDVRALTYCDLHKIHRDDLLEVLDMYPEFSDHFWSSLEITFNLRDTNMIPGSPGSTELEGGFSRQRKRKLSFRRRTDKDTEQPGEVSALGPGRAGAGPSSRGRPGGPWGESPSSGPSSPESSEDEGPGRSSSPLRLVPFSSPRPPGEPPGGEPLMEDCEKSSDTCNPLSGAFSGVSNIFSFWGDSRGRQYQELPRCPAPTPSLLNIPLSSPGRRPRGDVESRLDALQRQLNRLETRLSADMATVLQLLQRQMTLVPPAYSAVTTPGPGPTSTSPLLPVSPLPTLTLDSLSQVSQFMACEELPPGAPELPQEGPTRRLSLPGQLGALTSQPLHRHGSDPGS

With `C[C@@H](OC(=O)N1CCC(O[C@H]2CC[C@H](Oc3cnc(S(C)(=O)=O)cn3)CC2)CC1)C(F)(F)F` the bioavailability [1] was 100%, the INH (Cytochrome P450 1A2) was > 50 µM and the EC50 [2] was 0.038 µM. The Emax [3] was 144%, the Activity (Rattus norvegicus [4]) was “Active” and the Activity (Mus musculus [5]) was “Active”. It also gave a Vd [6] of 2.94 L/kg, a Cmax [7] of 0.77 µg/mL and an Activity (Mus musculus [8]) of 40%. The Activity (Rattus norvegicus [9]) was “Dose-dependent effect”, the EC50 [10] was 0.0034 µM and the half-life [11] was > 1 h. For the same compound, the half-life [12] was 6.45 h, the Emax (Macaca mulatta) was 73% and the fraction unbound [13] was 0.025. For the same compound, the AUC(0-t) [14] was 5.21 µg·h/mL, the concentration at 2 h [15] was 820 ng/g and the IC50 [16] was > 30 µM. For the same compound, the Activity (Rattus norvegicus [17]) was 1.85%, the clearance [18] was 0.4 L/h/kg and the concentration at 2 h [19] was 0.841 µg/mL.
